Experimental data: the RNAGym collection of RNA variant scans (doi:10.1126/science.aae0568)
This sample holds only a part of the variants without activity.

B1: tRNA (parent)
chain: GUUCCGUUGGCGUAAUGGUAACGCGUCUCCCUCCUAAGGAGAAGACUGCGGGUUCGAGUCCCGUACGGAACG

Variants of: B1
Test: yeast fitness relative to wild type (ratio to wild type); higher = fitter; tRNA-Arg(CCU), competitive growth, 37 C, YPD
How it was run: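 Changes in genotype frequencies gave Darwinian fitness relative to wild type. Frequencies were read by 100-nucleotide paired-end sequencing of gene amplicons before and after pooled Saccharomyces cerevisiae strains, carrying tRNA-Arg(CCU) gene variants at the native locus, were competed in YPD at 37°C for 24 hours in six replicates. A genotype was kept only with ≥ 100 starting reads, and estimates < 0.5 were set to 0.5.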

Variant | yeast fitness
GUUCCCUUGGCGUAAUGGGAACGCGUCUCCCUCCUAAGGAGAAGACUCCGGGUUCGAGUCCCGUACGGAACG [G6C U19G G48C] | ≤ 0.5
GUUCCGUUGGCGUAAUGCUAACGCGACUCCCUCCUAAGGAGAAGACUGCGGGUUCGAGUCCCGUACGGAACG [G18C U26A] | 0.609
GAUCCGUUGGCGUACUGGUAACGCGUCUCCCUCCUAAGGAGAAGACUGCGGGUUCGUGUCUCGUACGGAACG [U2A A15C A57U C61U] | 0.504
GUUUCGUUGGCGUAAUGGUAAGGCGUCUCCCUCCUCAGGAGAAGACUGCGGGUUCGAGUCCGGUACGGACCG [C4U C22G A36C C62G A70C] | ≤ 0.5
GUUCCGUAGGCGUAAUGGUCACGCGUCUCCCUCCAAACGAGAAGACUGCGGGUUCGAGUCCCGUACGGUACG [U8A A20C U35A G38C A69U] | 0.597
GUUUCGUUGGCGUAAUGGUAACGCGUUUCCCUCCUAAGGAGAAGACCGCGGGUUCGAGUCCCGUACGGAACG [C4U C27U U47C] | 0.734
GUUCCGUUGGAGUAAUGGUAACGCGUGUCCCUCCUAAGGAGAAGACUGCGGGUUCGAGUCGCGUACGAAACG [C11A C27G C61G G68A] | ≤ 0.5
GUUCCGUUGGCAUAAUGGUAACGUGUCUCCCUCCUAAGGAGAAGACUGCGGGUUCGAGUCACGUACAGAACG [G12A C24U C61A G67A] | ≤ 0.5
GUUCCGUUAGCCUAAUGGUAACGCGUCUCCAUGCUAAGGAGACGACUGCGGGUUCGAGUCCCGUACGGUCCG [G9A G12C C31A C33G A43C A69U A70C] | ≤ 0.5
GUUACGUUGGCGUAACGGUAACGCGUCUCCCUUCUAAGGAGGAGACUGCGGGUUCGAGUCCCGUACGGAACG [C4A U16C C33U A42G] | ≤ 0.5
GUUCCGUUGGUGUAAUAGUAACGCGUCUACCUCCUAAGGAGAAGACUGCGGGUUCGAGUCCCGUACGGAACG [C11U G17A C29A] | ≤ 0.5
GGUCCGUUGGCGUAAUGGUAACGGGUCUCGUUCCAUAGGAGAAAACUGCGGGUUCGAGUCCCCUACGGAACG [U2G C24G C30G C31U U35A A36U G44A G63C] | 0.552
GUCCCGUUAGCGUAAUGGUAACGCGUCUCCCUCCUAAGGAGAAGACUGCGGGUUCGAGUCUCGUACGGAACG [U3C G9A C61U] | 0.827
GUUCCAUUGGCGUAAUGGUAAGGCGUCUCCCUCCUAAGGAGAAGACUGCGGGUUCGAGUCCCGUACGGAACG [G6A C22G] | 0.702
GUUCCGUUGGCGUAAUGGUAACGCGUCUCCCUCCUAAGGAGAAGACUGCGAGUUCGAGUCCCGUACGGAGCG [G51A A70G] | 0.85
GUUCCGUUGGCGUGAUGGUAACGCGUUCCCCUCCUAAGGAGAAGACUGCGGGUUCGAGUCCCGUACGGAACG [A14G C27U U28C] | 0.541
GUUGCGUUGGCGUAAUGGUAACGCGUCUCCCUCCUAAGGAGAAGACUGCGGGUUCGAGUCCCGUACGUAACG [C4G G68U] | 0.865
GUUCCGUUGGCGUAAUGGUAACGCGUCUCUCUCCUACGGAGAAGACUGCGGGUUCGAGUUCCGUACGGAACG [C30U A37C C60U] | 0.548
GUUCCGUUGGCGUAAUGGUAACGCGUCUCGCUCCUAAGGAGAAGACUGCGGGUUCGUGUCCUGUACGGAACG [C30G A57U C62U] | ≤ 0.5

Variant | yeast fitness
GUUCCGUUGGCGUAAUGGUAACGCGUCUCUCUCCUAAGGAGAAGACUGCGGGUUCGAGUCCCGUACGGCACG [C30U A69C] | 0.773
GUUCCGUUGGCGUAAUGGUAACGCGUCUCCCUCCUAAGAAGACGACUGCGGGUUCGAGUCCCGUACGGAACG [G39A A43C] | 0.796
GUUCCGUUGGCGUCAUGGUAACGCGUCUCCCUCCUAAGGAGAAGACUGCGGGUUCGAGUCGCGUACGGAACG [A14C C61G] | 0.536
GUUACGUUGGCGGAAUGGUAACGUGUCUCCCUCCUAAGGAGGAGACUGCGGAUUCGAGUCCCGUACGGAACG [C4A U13G C24U A42G G52A] | 0.601
GUUCGGUUGGCGUAAUCGUAACGCGUCUCCCUCCUAAGGAGAAGACUGCGGGUUCGACCCCCGUACGGAACG [C5G G17C G58C U59C] | 0.57
GUUCCGUUGGCGUAGUGGUAACGCGACUCCCUCCUAAGGAGAAGACUGCGGGUUCGAGUCCCGUAAGGAACG [A15G U26A C66A] | ≤ 0.5
GUUCCGUUGGCGUAAUGGCAACGCGUCUCCCUCCUAAGGAGAAGACUACGGGUUCGAGUCCAGUACGGAACG [U19C G48A C62A] | 0.91
GUUCCGUUGGUGUAAUGGUGACGCGUCUCCCUCCUCAGGAGAAGACUGGGGGUUCGAGUCGGGUACGGAACG [C11U A20G A36C C49G C61G C62G] | ≤ 0.5
GUUCCGUUGGCGUAAUGGUAACGCGUCUCCCUCCUAAGGAGAAGACUCCGGGUUCGAGUCCCCUACGGACCG [G48C G63C A70C] | ≤ 0.5
GUUCCGUUGGCGUAAUGGUAACGCGUAUCCCUCCUAAGGAGAAGACUGCGGGUUCGAGUCCCGUUCGGAACG [C27A A65U] | 0.678
GUUCCGUUGGCGUAAUGGUGACGCGUCUCCCUCCUAACGAGAAGCCUGCGAGUUCGAGUCCCGUACGGAACG [A20G G38C A45C G51A] | ≤ 0.5
GAUCCGUAGGGGUAAUGGUAACGCGUCUCGCUCCUAAGGAGAAGACUACGGGUUCGAGUCCCGUACGGAACG [U2A U8A C11G C30G G48A] | ≤ 0.5
GUUCCGUUGGCGUAAUGGUAACGCGUCUCCAUCCUAAGGAGAAGACUGCGGGUUGGAGUCCCGUACGGAACG [C31A C55G] | 0.529
GUUCCGUUGGCGUGAUGGUAACCCGUCUCCCUCCUAAGGAGAAGACUGCGGGUUCGAGUCCCGUACGGAUCG [A14G G23C A70U] | 0.564
GUUCCGAUGGCGUAUUGGUAACGCGUCUCCCUCCUCUGGAGACGAUUGGAGGUUCGAGUCCCGUACGGAACG [U7A A15U A36C A37U A43C C46U C49G G50A] | ≤ 0.5
GUUCCGUUGGGGUAAUGGUAACGCGUCUCCCACCUACGAAGAGGACUGCGGGUUCGACUACUGUACGGAACG [C11G U32A A37C G39A A43G G58C C60A C62U] | ≤ 0.5
GUUCCGUUGGCGUAAUGGUAACGCGUCUCCGUCCAAAGGAGAAGACUGCGGGUUCAAGUCCCAUACGGAACG [C31G U35A G56A G63A] | ≤ 0.5
GAUCCGUUGGCGUAAUGGUAACGCGUCUCCCUCGUAAGGAGAAGACUGCGGGUUCGAGUCCCGUACGGAACG [U2A C34G] | 0.604
